ChEMBL document CHEMBL1125495, “Inhibitors of human renin with C-termini derived from amides and esters of alpha-mercaptoalkanoic acids” (J Med Chem, 1992)

Assays:
Renin = biological target: T1, Renin (Homo sapiens, UniProt P00797); experiment: Inhibition of human plasma renin; assay type: cell-free
T1 sequence (P00797 whole entry): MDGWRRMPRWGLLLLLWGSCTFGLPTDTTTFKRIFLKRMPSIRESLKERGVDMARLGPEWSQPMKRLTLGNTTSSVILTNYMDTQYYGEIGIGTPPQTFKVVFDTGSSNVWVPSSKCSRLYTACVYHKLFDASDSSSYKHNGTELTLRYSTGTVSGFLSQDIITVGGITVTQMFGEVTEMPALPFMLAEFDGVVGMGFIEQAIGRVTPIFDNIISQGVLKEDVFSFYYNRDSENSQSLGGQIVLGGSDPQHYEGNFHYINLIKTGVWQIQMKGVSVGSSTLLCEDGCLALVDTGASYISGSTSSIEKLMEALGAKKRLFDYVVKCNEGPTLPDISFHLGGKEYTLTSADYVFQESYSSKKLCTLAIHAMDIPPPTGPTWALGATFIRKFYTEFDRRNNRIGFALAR

Renin (Homo sapiens) [1] = biological target: T2, Renin (Homo sapiens) (UniProt P00797); experiment: In vivo inhibition of plasma renin activity in sodium deficient rhesus monkeys after iv administration (dose 0.1 mg/kg, determined at peak deltaMAP).; assay type: functional, organism-based; set-up: dose 0.1 mg/kg; conditions: Cercopithecidae, target entry is the homologue from another species, at 0.1 mg/kg
T2 sequence (whole entry): T1 sequence (P00797 whole entry)
Outline: (§1)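 Sodium-deficient rhesus monkeys (N = 2) were kept on a low-sodium diet, given furosemide the evening before, and fasted 18 h. Compound was given iv through a venous catheter in 0.05% acetic acid/5% dextrose/H2O, 20 min after vehicle. Blood was drawn periodically via an arterial access port for plasma renin activity. Percent inhibition was taken at peak ΔMAP.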

Rhesus monkey [2] = experiment: In vivo effect on mean arterial pressure(peak deltaMAP) in sodium deficient rhesus monkeys after iv administration (dose 0.1 mg/kg).; assay type: functional, Cercopithecidae, Artery
Outline: (§2)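 Conscious male and female rhesus monkeys (N = 2) with chronic arterial access ports for direct MAP and heart-rate monitoring, and venous catheters for dosing. Animals were kept on a low-sodium diet, given furosemide the evening before, and fasted 18 h before and during the study. Compound was given iv in 0.05% acetic acid/5% dextrose/H2O, 20 min after a vehicle control dose. Peak changes were averaged, and the hypotensive half-life was read from time plots.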

Rhesus monkey [3] = experiment: In vivo effect on heart rate(peak deltaHR) in sodium deficient rhesus monkeys after iv administration (dose 0.1 mg/kg).; assay type: functional, Cercopithecidae; outline: as §2
Rhesus monkey [4] = experiment: Half life of hypotensive effect in sodium deficient rhesus monkeys after iv administration (dose 0.1 mg/kg).; assay type: functional, organism-based; set-up: dose 0.1 mg/kg; conditions: Cercopithecidae; outline: as §2
Renin (Homo sapiens) [5] = biological target: T2, Renin (Homo sapiens); experiment: In vivo inhibition of plasma renin activity in sodium deficient rhesus monkeys after iv administration (dose 0.43 mg/kg, determined at peak deltaMAP).; assay type: functional, organism-based; set-up: dose 0.43 mg/kg; conditions: Cercopithecidae, target entry is the homologue from another species, at 0.43 mg/kg; outline: as §1
Rhesus monkey [6] = experiment: In vivo effect on heart rate(peak deltaHR) in sodium deficient rhesus monkeys after iv administration (dose 0.43 mg/kg).; assay type: functional, Cercopithecidae; outline: as §2
Rhesus monkey [7] = experiment: Half life of hypotensive effect in sodium deficient rhesus monkeys after iv administration (dose 0.43 mg/kg).; assay type: functional, organism-based; set-up: dose 0.43 mg/kg; conditions: Cercopithecidae; outline: as §2
Rhesus monkey [8] = experiment: In vivo effect on mean arterial pressure(peak deltaMAP) in sodium deficient rhesus monkeys after iv administration (dose 0.43 mg/kg).; assay type: functional, Cercopithecidae, Artery; outline: as §2

Question: With `CC(C)(C)OC(=O)N[C@@H](Cc1ccccc1)C(=O)N[C@@H](Cc1cnc[nH]1)C(=O)N[C@@H](CC1CCCCC1)[C@@H](O)CSCC(=O)NCc1ccncc1` as the molecule, how does the IC50 (Renin) read?
Answer: Its IC50 is 92 nM.

Question: `CN1CCN(C(=O)CS(=O)(=O)C[C@H](O)[C@H](CC2CCCCC2)NC(=O)[C@H](Cc2c[nH]cn2)NC(=O)[C@H](Cc2ccccc2)NC(=O)OC(C)(C)C)CC1` was tested. Which IC50 (Renin) did it give?
Answer: The IC50 was 20 nM.

Question: With `CC(C)CC(C(=O)NCCN1CCOCC1)[S+]([O-])C[C@H](O)[C@H](CC1CCCCC1)NC(=O)[C@H](Cc1cnc[nH]1)NC(=O)[C@H](Cc1ccccc1)NC(=O)OC(C)(C)C` (stereo not given in full) as the molecule, how does the IC50 (Renin) read?
Answer: Its IC50 is 88 nM.

Question: With `CC(C)(C)OC(=O)N[C@@H](Cc1ccccc1)C(=O)N[C@@H](Cc1c[nH]cn1)C(=O)N[C@@H](CC1CCCCC1)[C@@H](O)CS(=O)(=O)CC(=O)NC1C[N+]2([O-])CCC1CC2` (stereo not given in full) as the molecule, how does the IC50 (Renin) read?
Answer: Its IC50 is 4.2 nM.

Question: With `CC(C)(C)OC(=O)N[C@@H](Cc1ccccc1)C(=O)N[C@@H](Cc1cnc[nH]1)C(=O)N[C@@H](CC1CCCCC1)[C@@H](O)CSCC(=O)NCCN1CCOCC1` as the molecule, how does the IC50 (Renin) read?
Answer: The IC50 was 40 nM.

Question: For `CC(C)CC(SC[C@H](O)[C@H](CC1CCCCC1)NC(=O)[C@H](Cc1cnc[nH]1)NC(=O)[C@H](Cc1ccccc1)NC(=O)OC(C)(C)C)C(=O)NCCN1CCOCC1` (stereo not given in full), which IC50 (Renin) is on record?
Answer: Its IC50 is 73 nM.

Question: Which results are given for `CC(C)(C)OC(=O)N[C@@H](Cc1ccccc1)C(=O)N[C@@H](Cc1c[nH]cn1)C(=O)N[C@@H](CC1CCCCC1)[C@@H](O)CS(=O)(=O)CC(=O)NCCN1CCOCC1`?
Answer: inhibition (Renin (Homo sapiens) [1]): 88%; Peak deltaMAP (Rhesus monkey [2]): -15 mmHg; Peak deltaHR (Rhesus monkey [3]): -18 beats min-1; T1/2 (Rhesus monkey [4]): < 10 min

Question: What does the source list for `CC(C)(C)OC(=O)N[C@@H](Cc1ccccc1)C(=O)N[C@@H](Cc1c[nH]cn1)C(=O)N[C@@H](CC1CCCCC1)[C@@H](O)CSCC(=O)NCCN1CCOCC1`?
Answer: inhibition (Renin (Homo sapiens) [5]): 90%; Peak deltaHR (Rhesus monkey [6]): -26 beats min-1; T1/2 (Rhesus monkey [7]): < 10 min; Peak deltaMAP (Rhesus monkey [8]): -20.5 mmHg

Question: `CC(C)(C)OC(=O)N[C@@H](Cc1ccccc1)C(=O)N[C@@H](Cc1c[nH]cn1)C(=O)N[C@@H](CC1CCCCC1)[C@@H](O)CS(=O)(=O)CC(=O)NC1CCN(Cc2ccccc2)CC1` was tested. Which IC50 (Renin) did it give?
Answer: Its IC50 is 34 nM.
